Laboratory results reported in ChEMBL document CHEMBL5724801, “EUbOPEN Chemogenomics Library - Multiplex” (2024).
Values joined by “and” are separate entries in the source; they are usually repeats but may differ in a detail not shown here. Identical values can stand only once.

Tested on: Fibroblast
Test: Multiplex assay against human fibroblast
Format: toxicity, cell-based
Procedure, shortened: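 Compound was added to live cells that had been stained at seeding with Hoechst33342, BioTracker Green Microtubule Cytoskeleton Dye, MitoTracker Red and Annexin V Alexa Fluor 680, and imaging followed on a CQ1 microscope at 37°C and 5% CO2. CellPathfinder machine-learning gating divided cells into Hoechst high-intensity objects or normal cells, normal cells into healthy, pyknosed or fragmented nuclei, and pyknosed cells into mitotic or apoptotic. Tubulin, mitochondrial-mass and membrane-permeability phenotypes are per cents of healthy-nucleus cells.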

[1] = 12 h, 1 µM, compound concentration 1 uM
[2] = 12 h, 10 µM, compound concentration 10 uM
[3] = 24 h, 1 µM, compound concentration 1 uM
[4] = 24 h, 10 µM, compound concentration 10 uM
[5] = 48 h, 1 µM, compound concentration 1 uM
[6] = 48 h, 10 µM, compound concentration 10 uM

N#Cc1ccnc(Nc2cc(C3CCN(C4COC4)CC3)cc(N3CCC(F)(F)C3)n2)c1
Population Apoptotic (%) [1]: 14.12% and 22.64%
Population Fragmented Nuclei (%) [1]: 18.52% and 8.85%
Population Healthy Nuclei (%) [1]: 42.13% and 67.7%
Population Hoechst High Intensity Objects (%) [1]: 0%
Population Membrane Permeable-Phenotype (%) [1]: 3.3% and 2.61%
Population Mitochondria Different-Phenotype (%) [1]: 16.48% and 9.8%
Population Mitotic Cells (%) [1]: 85.88% and 77.36%
Population Normal (%) [1]: 100%
Population Pyknosed Nuclei (%) [1]: 39.35% and 23.45%
Population Tubulin-Different-Phenotype (%) [1]: 31.87% and 33.33%
Total Cell Count [1]: 216 and 226
Population Apoptotic (%) [2]: 60.19% and 71.72%
Population Fragmented Nuclei (%) [2]: 13.02% and 15.68%
Population Healthy Nuclei (%) [2]: 36.74% and 30.81%
Population Hoechst High Intensity Objects (%) [2]: 0% and 0.54%
Population Mitochondria Different-Phenotype (%) [2]: 35.44% and 45.61%
Population Mitotic Cells (%) [2]: 39.81% and 28.28%
Population Normal (%) [2]: 100% and 99.46%
Population Pyknosed Nuclei (%) [2]: 50.23% and 53.51%
Population Tubulin-Different-Phenotype (%) [2]: 45.57% and 73.68%
Total Cell Count [2]: 215 and 186
Population Apoptotic (%) [3]: 7.81% and 14%
Population Fragmented Nuclei (%) [3]: 19.58% and 9.81%
Population Healthy Nuclei (%) [3]: 53.75% and 66.82%
Population Hoechst High Intensity Objects (%) [3]: 0%
Population Membrane Permeable-Phenotype (%) [3]: 5.43% and 4.2%
Population Mitochondria Different-Phenotype (%) [3]: 19.38% and 23.08%
Population Mitotic Cells (%) [3]: 92.19% and 86%
Population Normal (%) [3]: 100%
Population Pyknosed Nuclei (%) [3]: 26.67% and 23.36%
Population Tubulin-Different-Phenotype (%) [3]: 29.46% and 47.55%
Total Cell Count [3]: 240 and 214
Population Apoptotic (%) [4]: 58.59% and 84.62%
Population Fragmented Nuclei (%) [4]: 13.17% and 9.55%
Population Healthy Nuclei (%) [4]: 38.54% and 39.33%
Population Hoechst High Intensity Objects (%) [4]: 0% and 0.56%
Population Membrane Permeable-Phenotype (%) [4]: 10.13% and 20%
Population Mitochondria Different-Phenotype (%) [4]: 32.91% and 55.71%
Population Mitotic Cells (%) [4]: 41.41% and 15.38%
Population Normal (%) [4]: 100% and 99.44%
Population Pyknosed Nuclei (%) [4]: 48.29% and 51.12%
Population Tubulin-Different-Phenotype (%) [4]: 37.97% and 78.57%
Total Cell Count [4]: 205 and 179
Population Fragmented Nuclei (%) [5]: 19.03% and 11.35%
Population Healthy Nuclei (%) [5]: 63.97% and 74.24%
Population Hoechst High Intensity Objects (%) [5]: 0%
Population Membrane Permeable-Phenotype (%) [5]: 2.53% and 2.94%
Population Mitochondria Different-Phenotype (%) [5]: 21.52% and 11.18%
Population Mitotic Cells (%) [5]: 92.86% and 57.58%
Population Normal (%) [5]: 100%
Population Pyknosed Nuclei (%) [5]: 17% and 14.41%
Population Tubulin-Different-Phenotype (%) [5]: 32.91% and 54.12%
Total Cell Count [5]: 247 and 229
Population Apoptotic (%) [6]: 59.57% and 79.01%
Population Fragmented Nuclei (%) [6]: 13% and 11.52%
Population Healthy Nuclei (%) [6]: 44.84% and 46.07%
Population Hoechst High Intensity Objects (%) [6]: 0% and 0.52%
Population Membrane Permeable-Phenotype (%) [6]: 7% and 15.91%
Population Mitochondria Different-Phenotype (%) [6]: 36% and 20.45%
Population Mitotic Cells (%) [6]: 40.43% and 20.99%
Population Normal (%) [6]: 100% and 99.48%
Population Pyknosed Nuclei (%) [6]: 42.15% and 42.41%
Population Tubulin-Different-Phenotype (%) [6]: 37% and 56.82%
Total Cell Count [6]: 223 and 192

Cc1cc(Nc2ncc(Cl)c(Nc3ccccc3S(=O)(=O)C(C)C)n2)c(OC(C)C)cc1C1CCNCC1 [CERITINIB]
Population Apoptotic (%) [1]: 11.76% and 21.15%
Population Fragmented Nuclei (%) [1]: 7.37% and 5.85%
Population Healthy Nuclei (%) [1]: 53.46% and 68.78%
Population Hoechst High Intensity Objects (%) [1]: 0%
Population Membrane Permeable-Phenotype (%) [1]: 4.31% and 0.71%
Population Mitochondria Different-Phenotype (%) [1]: 43.1% and 31.21%
Population Mitotic Cells (%) [1]: 88.24% and 78.85%
Population Normal (%) [1]: 100%
Population Pyknosed Nuclei (%) [1]: 39.17% and 25.37%
Population Tubulin-Different-Phenotype (%) [1]: 63.79% and 60.99%
Total Cell Count [1]: 217 and 205
Population Apoptotic (%) [2]: 42.37% and 52.35%
Population Fragmented Nuclei (%) [2]: 13.51% and 3.96%
Population Healthy Nuclei (%) [2]: 22.7% and 22.28%
Population Hoechst High Intensity Objects (%) [2]: 0%
Population Mitochondria Different-Phenotype (%) [2]: 7.14% and 6.67%
Population Mitotic Cells (%) [2]: 57.63% and 47.65%
Population Normal (%) [2]: 100%
Population Pyknosed Nuclei (%) [2]: 63.78% and 73.76%
Population Tubulin-Different-Phenotype (%) [2]: 38.1% and 77.78%
Total Cell Count [2]: 185 and 202
Population Apoptotic (%) [3]: 20% and 32.43%
Population Fragmented Nuclei (%) [3]: 9.43% and 7.69%
Population Healthy Nuclei (%) [3]: 68.03% and 74.52%
Population Hoechst High Intensity Objects (%) [3]: 0%
Population Membrane Permeable-Phenotype (%) [3]: 4.22% and 0%
Population Mitochondria Different-Phenotype (%) [3]: 29.52% and 27.74%
Population Mitotic Cells (%) [3]: 80% and 67.57%
Population Normal (%) [3]: 100%
Population Pyknosed Nuclei (%) [3]: 22.54% and 17.79%
Population Tubulin-Different-Phenotype (%) [3]: 62.05% and 63.23%
Total Cell Count [3]: 244 and 208
Population Apoptotic (%) [4]: 65.28% and 58.33%
Population Fragmented Nuclei (%) [4]: 19.9% and 22.16%
Population Healthy Nuclei (%) [4]: 43.37% and 59.28%
Population Hoechst High Intensity Objects (%) [4]: 0%
Population Mitochondria Different-Phenotype (%) [4]: 12.94% and 7.83%
Population Mitotic Cells (%) [4]: 34.72% and 41.67%
Population Normal (%) [4]: 100%
Population Pyknosed Nuclei (%) [4]: 36.73% and 18.56%
Population Tubulin-Different-Phenotype (%) [4]: 37.65% and 81.74%
Total Cell Count [4]: 196 and 194
Population Fragmented Nuclei (%) [5]: 13.85% and 7.43%
Population Healthy Nuclei (%) [5]: 77.7% and 84.65%
Population Hoechst High Intensity Objects (%) [5]: 0%
Population Membrane Permeable-Phenotype (%) [5]: 1.74% and 1.75%
Population Mitochondria Different-Phenotype (%) [5]: 11.74% and 9.94%
Population Mitotic Cells (%) [5]: 88% and 50%
Population Normal (%) [5]: 100%
Population Pyknosed Nuclei (%) [5]: 8.45% and 7.92%
Population Tubulin-Different-Phenotype (%) [5]: 36.09% and 50.88%
Total Cell Count [5]: 296 and 202
Population Apoptotic (%) [6]: 73.33% and 50%
Population Fragmented Nuclei (%) [6]: 20.63% and 58.73%
Population Healthy Nuclei (%) [6]: 71.43% and 38.1%
Population Hoechst High Intensity Objects (%) [6]: 0%
Population Mitotic Cells (%) [6]: 26.67% and 50%
Population Normal (%) [6]: 100%
Population Pyknosed Nuclei (%) [6]: 7.94% and 3.17%
Population Tubulin-Different-Phenotype (%) [6]: 31.85% and 58.33%
Total Cell Count [6]: 189

NCCc1cn(S(=O)(=O)c2c(Cl)nc3sccn23)c2ccccc12.O=C(O)C(=O)O
Population Apoptotic (%) [1]: 45%
Population Fragmented Nuclei (%) [1]: 20% and 34%
Population Healthy Nuclei (%) [1]: 65% and 37%
Population Hoechst High Intensity Objects (%) [1]: 4% and 3%
Population Membrane Permeable-Phenotype (%) [1]: 0% and 13%
Population Mitochondria Different-Phenotype (%) [1]: 5% and 8%
Population Mitotic Cells (%) [1]: 55% and 54%
Population Normal (%) [1]: 95% and 96%
Population Pyknosed Nuclei (%) [1]: 14% and 28%
Population Tubulin-Different-Phenotype (%) [1]: 40% and 62%
Total Cell Count [1]: 146 and 170
Population Apoptotic (%) [2]: 78% and 57%
Population Fragmented Nuclei (%) [2]: 20% and 24%
Population Healthy Nuclei (%) [2]: 56% and 44%
Population Hoechst High Intensity Objects (%) [2]: 6%
Population Membrane Permeable-Phenotype (%) [2]: 0% and 5%
Population Mitochondria Different-Phenotype (%) [2]: 40% and 34%
Population Mitotic Cells (%) [2]: 21% and 42%
Population Normal (%) [2]: 93%
Population Pyknosed Nuclei (%) [2]: 22% and 30%
Population Tubulin-Different-Phenotype (%) [2]: 90% and 89%
Total Cell Count [2]: 177 and 219
Population Apoptotic (%) [3]: 50% and 46%
Population Fragmented Nuclei (%) [3]: 21% and 35%
Population Healthy Nuclei (%) [3]: 64% and 44%
Population Hoechst High Intensity Objects (%) [3]: 3% and 4%
Population Membrane Permeable-Phenotype (%) [3]: 0% and 18%
Population Mitochondria Different-Phenotype (%) [3]: 13% and 11%
Population Mitotic Cells (%) [3]: 50% and 53%
Population Normal (%) [3]: 96% and 95%
Population Pyknosed Nuclei (%) [3]: 13% and 20%
Population Tubulin-Different-Phenotype (%) [3]: 42% and 70%
Total Cell Count [3]: 156 and 166
Population Apoptotic (%) [4]: 77% and 72%
Population Fragmented Nuclei (%) [4]: 22% and 30%
Population Healthy Nuclei (%) [4]: 62% and 51%
Population Hoechst High Intensity Objects (%) [4]: 3% and 7%
Population Membrane Permeable-Phenotype (%) [4]: 0% and 5%
Population Mitochondria Different-Phenotype (%) [4]: 58% and 32%
Population Mitotic Cells (%) [4]: 22% and 27%
Population Normal (%) [4]: 96% and 92%
Population Pyknosed Nuclei (%) [4]: 14% and 18%
Population Tubulin-Different-Phenotype (%) [4]: 89% and 81%
Total Cell Count [4]: 193 and 237
Population Apoptotic (%) [5]: 50% and 54%
Population Fragmented Nuclei (%) [5]: 27% and 38%
Population Healthy Nuclei (%) [5]: 63% and 47%
Population Hoechst High Intensity Objects (%) [5]: 4% and 6%
Population Membrane Permeable-Phenotype (%) [5]: 2% and 9%
Population Mitotic Cells (%) [5]: 50% and 45%
Population Normal (%) [5]: 95% and 93%
Population Pyknosed Nuclei (%) [5]: 9% and 14%
Population Tubulin-Different-Phenotype (%) [5]: 46% and 58%
Total Cell Count [5]: 177 and 166
Population Apoptotic (%) [6]: 85% and 75%
Population Fragmented Nuclei (%) [6]: 22% and 31%
Population Healthy Nuclei (%) [6]: 65% and 59%
Population Hoechst High Intensity Objects (%) [6]: 7% and 3%
Population Membrane Permeable-Phenotype (%) [6]: 0% and 3%
Population Mitochondria Different-Phenotype (%) [6]: 43% and 24%
Population Mitotic Cells (%) [6]: 14% and 25%
Population Normal (%) [6]: 92% and 96%
Population Pyknosed Nuclei (%) [6]: 12% and 8%
Population Tubulin-Different-Phenotype (%) [6]: 92% and 74%
Total Cell Count [6]: 189 and 241
